Here are results for 20 molecules from ChEMBL document CHEMBL3351768, “7-(4-Alkylidenylpiperidinyl)-quinolone bacterial topoisomerase inhibitors” (2014).

Common to all, as to assay type: functional
For assay [1], the system named is Staphylococcus aureus. Kind of assay: Antibacterial activity against ciprofloxacin-susceptible Staphylococcus aureus OC4172 by broth microdilution method. The procedure, abridged: (§1)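 MIC by broth microdilution following CLSI M07-A9 guidelines for aerobically growing bacteria. Where a compound was tested more than once, across several test dates or batches, the modal MIC is reported.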
(Dilution methods test growth across graded concentrations, often in twofold steps.)

Assay [2] concerns Streptococcus pneumoniae. The experiment in a line: Antibacterial activity against ciprofloxacin-resistant Streptococcus pneumoniae OC6578 clinical isolate by broth microdilution method.
The test system of assay [3] is Streptococcus pneumoniae. The experiment in a line: Antibacterial activity against ciprofloxacin-resistant Streptococcus pneumoniae OC5465 clinical isolate by broth microdilution method.
Assay [4] concerns Streptococcus pneumoniae. Kind of assay: Antibacterial activity against ciprofloxacin-resistant Streptococcus pneumoniae OC6608 clinical isolate by broth microdilution method.
Assay [5] has as its system Streptococcus pneumoniae. Kind of assay: Antibacterial activity against ciprofloxacin-susceptible Streptococcus pneumoniae ATCC49619 by broth microdilution method. In outline:
as §1

The subject of assay [6] is Staphylococcus epidermidis. Kind of assay: Antibacterial activity against methicillin-resistant Staphylococcus epidermidis OC5340 by broth microdilution method. The procedure, abridged:
(§2)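 Broth microdilution MIC per CLSI M07-A9 guidelines for aerobically growing bacteria. Where a compound was tested several times (multiple test dates and batches), the modal MIC is reported.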

A further assay concerns Escherichia coli. Kind of assay: Antibacterial activity against Escherichia coli ATCC 25922 by broth microdilution method. The procedure, abridged: as §1
The test system of assay [7] is Staphylococcus aureus. The experiment in a line: Antibacterial activity against methicillin-resistant Staphylococcus aureus OC2805 by broth microdilution method. In outline:
as §2

In brackets after ≈: the same amount, converted by molar mass.

Turning to `COc1c(N2CCC(=C(Cl)CN(C)C)CC2)c(F)cc2c(=O)c(C(=O)O)cn(C3CC3)c12`, the MIC worked out at 0.25 µg/mL (≈ 0.539 µM) against Staphylococcus aureus [1]; 8 µg/mL (≈ 17.2 µM) against Streptococcus pneumoniae [2]; 2 µg/mL (≈ 4.31 µM) in the assay on Streptococcus pneumoniae [3]; 8 µg/mL (≈ 17.2 µM) in the assay with Streptococcus pneumoniae [4]; 0.5 µg/mL (≈ 1.08 µM) in the assay with Streptococcus pneumoniae [5].

With `NCC=C1CCN(c2nc3c(cc2F)c(=O)c(C(=O)O)cn3C2CC2)CC1`, the MIC against Staphylococcus aureus [1] was 0.12 µg/mL (≈ 0.322 µM); in the assay on Streptococcus pneumoniae [2] it was 8 µg/mL (≈ 21.5 µM); in the assay with Streptococcus pneumoniae [4], 8 µg/mL (≈ 21.5 µM); against Streptococcus pneumoniae [5] it was 0.5 µg/mL (≈ 1.34 µM).

`NCC(F)=C1CCN(c2nc3c(cc2F)c(=O)c(C(=O)O)cn3C2CC2)CC1`: the MIC was 0.03 µg/mL (≈ 0.0768 µM) with Staphylococcus aureus [1]; 0.5 µg/mL (≈ 1.28 µM) with Streptococcus pneumoniae [2]; 1 µg/mL (≈ 2.56 µM) in the assay on Streptococcus pneumoniae [3]; 2 µg/mL (≈ 5.12 µM) against Streptococcus pneumoniae [4]; 0.12 µg/mL (≈ 0.307 µM) in the assay with Streptococcus pneumoniae [5].

In the case of `CC(CN)=C1CCN(c2nc3c(cc2F)c(=O)c(C(=O)O)cn3C2CC2)CC1`, the MIC in the assay with Staphylococcus aureus [1] worked out at 0.06 µg/mL (≈ 0.155 µM); in the assay on Streptococcus pneumoniae [2], 1 µg/mL (≈ 2.59 µM); in the assay on Streptococcus pneumoniae [3], 1 µg/mL (≈ 2.59 µM); in the assay on Streptococcus pneumoniae [4], 0.25 µg/mL (≈ 0.647 µM); against Streptococcus pneumoniae [5], 0.12 µg/mL (≈ 0.311 µM).

`NCC(Cl)=C1CCN(c2nc3c(cc2F)c(=O)c(C(=O)O)cn3C2CC2)CC1`: the MIC turned out to be 0.06 µg/mL (≈ 0.147 µM) in the assay on Staphylococcus aureus [1]; 0.25 µg/mL (≈ 0.614 µM) against Streptococcus pneumoniae [2]; 1 µg/mL (≈ 2.46 µM) in the assay with Streptococcus pneumoniae [3]; 1 µg/mL (≈ 2.46 µM) with Streptococcus pneumoniae [4]; 0.12 µg/mL (≈ 0.295 µM) in the assay with Streptococcus pneumoniae [5].

On to `NCC(F)=C1CCN(c2cc3c(cc2F)c(=O)c(C(=O)O)cn3C2CC2)CC1`, for which the MIC in the assay on Staphylococcus aureus [1] worked out at 0.03 µg/mL (≈ 0.077 µM); against Streptococcus pneumoniae [2], 1 µg/mL (≈ 2.57 µM); against Streptococcus pneumoniae [5] it was 0.06 µg/mL (≈ 0.154 µM).

As to `CC(CN)=C1CCN(c2cc3c(cc2F)c(=O)c(C(=O)O)cn3C2CC2)CC1`, the MIC against Staphylococcus aureus [1] is 0.12 µg/mL (≈ 0.311 µM); against Streptococcus pneumoniae [2] it was 2 µg/mL (≈ 5.19 µM); in the assay on Streptococcus pneumoniae [3] it was 8 µg/mL (≈ 20.8 µM); in the assay with Streptococcus pneumoniae [4] it was 8 µg/mL (≈ 20.8 µM); against Streptococcus pneumoniae [5], 1 µg/mL (≈ 2.59 µM).

Take `NCC(Cl)=C1CCN(c2cc3c(cc2F)c(=O)c(C(=O)O)cn3C2CC2)CC1`: the MIC in the assay with Staphylococcus aureus [1] was 0.03 µg/mL (≈ 0.0739 µM); in the assay on Streptococcus pneumoniae [2], 0.5 µg/mL (≈ 1.23 µM); in the assay with Streptococcus pneumoniae [3] it was 1 µg/mL (≈ 2.46 µM); in the assay with Streptococcus pneumoniae [5], 0.12 µg/mL (≈ 0.296 µM).

As to `C[C@H]1COc2c(N3CCC(=C(Cl)CN)CC3)c(F)cc3c(=O)c(C(=O)O)cn1c23`, the MIC in the assay on Staphylococcus aureus [1] is at most 0.015 µg/mL; against Streptococcus pneumoniae [2], 0.25 µg/mL (≈ 0.593 µM); against Streptococcus pneumoniae [3], 0.5 µg/mL (≈ 1.19 µM); with Streptococcus pneumoniae [4], 0.25 µg/mL (≈ 0.593 µM); in the assay with Streptococcus pneumoniae [5], 0.03 µg/mL (≈ 0.0711 µM).

On to `NCC(F)=C1CCN(c2c(F)cc3c(=O)c(C(=O)O)cn(C4CC4)c3c2OC(F)F)CC1`, for which the MIC came to 0.06 µg/mL (≈ 0.132 µM) against Staphylococcus aureus [1]; 2 µg/mL (≈ 4.39 µM) against Streptococcus pneumoniae [2]; 0.25 µg/mL (≈ 0.549 µM) in the assay on Streptococcus pneumoniae [3]; 0.25 µg/mL (≈ 0.549 µM) against Streptococcus pneumoniae [4]; 0.25 µg/mL (≈ 0.549 µM) against Streptococcus pneumoniae [5].

Take `NCC(Cl)=C1CCN(c2c(F)cc3c(=O)c(C(=O)O)cn(C4CC4)c3c2OC(F)F)CC1`: the MIC against Staphylococcus aureus [1] came out at 0.06 µg/mL (≈ 0.127 µM); in assay [6], 0.5 µg/mL (≈ 1.06 µM); against Escherichia coli, 0.5 µg/mL (≈ 1.06 µM); with Staphylococcus aureus [7] it was 1 µg/mL (≈ 2.12 µM); against Streptococcus pneumoniae [2], 1 µg/mL (≈ 2.12 µM); against Streptococcus pneumoniae [3], 0.12 µg/mL (≈ 0.254 µM). For the same molecule, the MIC with Streptococcus pneumoniae [4] amounted to 0.5 µg/mL (≈ 1.06 µM); against Streptococcus pneumoniae [5], 0.12 µg/mL (≈ 0.254 µM).

With `COc1c(N2CCC(=C(F)CN)CC2)c(F)cc2c(=O)c(C(=O)O)cn(C3CC3)c12`, the MIC in the assay with Staphylococcus aureus [1] was found to be 0.03 µg/mL (≈ 0.0715 µM); in the assay on Streptococcus pneumoniae [2], 1 µg/mL (≈ 2.38 µM); with Streptococcus pneumoniae [3], 0.5 µg/mL (≈ 1.19 µM); with Streptococcus pneumoniae [4] it was 0.5 µg/mL (≈ 1.19 µM); against Streptococcus pneumoniae [5], 0.12 µg/mL (≈ 0.286 µM).

Take `COc1c(N2CCC(=C(C)CN)CC2)c(F)cc2c(=O)c(C(=O)O)cn(C3CC3)c12`: the minimum inhibitory concentration (MIC) in the assay with Staphylococcus aureus [1] came to 0.03 µg/mL (≈ 0.0722 µM); against Streptococcus pneumoniae [2] it was 0.25 µg/mL (≈ 0.602 µM); with Streptococcus pneumoniae [3], 0.25 µg/mL (≈ 0.602 µM); in the assay with Streptococcus pneumoniae [5] it was 0.12 µg/mL (≈ 0.289 µM).

Turning to `COc1c(N2CCC(=C(Cl)CN)CC2)c(F)cc2c(=O)c(C(=O)O)cn(C3CC3)c12`, the MIC against Staphylococcus aureus [1] was at most 0.015 µg/mL; in assay [6], 0.25 µg/mL (≈ 0.574 µM); against Escherichia coli it was 0.25 µg/mL (≈ 0.574 µM); in the assay on Staphylococcus aureus [7], 0.25 µg/mL (≈ 0.574 µM); in the assay on Streptococcus pneumoniae [2], 0.25 µg/mL (≈ 0.574 µM); with Streptococcus pneumoniae [3], 0.25 µg/mL (≈ 0.574 µM). The MIC with Streptococcus pneumoniae [4] came to 0.25 µg/mL (≈ 0.574 µM); against Streptococcus pneumoniae [5], 0.06 µg/mL (≈ 0.138 µM).

In the case of `CNCC(Cl)=C1CCN(c2c(F)cc3c(=O)c(C(=O)O)cn(C4CC4)c3c2OC)CC1`, the minimum inhibitory concentration (MIC) with Staphylococcus aureus [1] was at most 0.015 µg/mL; in assay [6], 0.5 µg/mL (≈ 1.11 µM); in the assay with Escherichia coli, 0.5 µg/mL (≈ 1.11 µM); in the assay on Staphylococcus aureus [7], 0.5 µg/mL (≈ 1.11 µM); with Streptococcus pneumoniae [2], 0.5 µg/mL (≈ 1.11 µM); against Streptococcus pneumoniae [3] it was 0.25 µg/mL (≈ 0.556 µM). The MIC worked out at 0.25 µg/mL (≈ 0.556 µM) in the assay on Streptococcus pneumoniae [4] and 0.06 µg/mL (≈ 0.133 µM) in the assay on Streptococcus pneumoniae [5].

In the case of `COc1c(N2CCC(=C(Cl)CNC(C)C)CC2)c(F)cc2c(=O)c(C(=O)O)cn(C3CC3)c12`, the MIC in the assay with Staphylococcus aureus [1] came to 0.12 µg/mL (≈ 0.251 µM); in the assay on Streptococcus pneumoniae [2], 4 µg/mL (≈ 8.37 µM); against Streptococcus pneumoniae [3] it was 2 µg/mL (≈ 4.18 µM); against Streptococcus pneumoniae [5], 0.5 µg/mL (≈ 1.05 µM).

`CCNCC(Cl)=C1CCN(c2c(F)cc3c(=O)c(C(=O)O)cn(C4CC4)c3c2OC)CC1`: the MIC stood at 0.12 µg/mL (≈ 0.259 µM) with Staphylococcus aureus [1]; 1 µg/mL (≈ 2.16 µM) in the assay on Streptococcus pneumoniae [2]; 1 µg/mL (≈ 2.16 µM) against Streptococcus pneumoniae [3]; 1 µg/mL (≈ 2.16 µM) against Streptococcus pneumoniae [4]; 0.25 µg/mL (≈ 0.539 µM) in the assay with Streptococcus pneumoniae [5].

On to `CC1COc2c(N3CCC(=C(F)CN)CC3)c(F)cc3c(=O)c(C(=O)O)cn1c23` (racemic), for which the MIC against Staphylococcus aureus [1] stood at 0.25 µg/mL (≈ 0.617 µM); against Streptococcus pneumoniae [2], 8 µg/mL (≈ 19.7 µM); against Streptococcus pneumoniae [3], 8 µg/mL (≈ 19.7 µM); against Streptococcus pneumoniae [4], 2 µg/mL (≈ 4.93 µM); against Streptococcus pneumoniae [5] it was 0.5 µg/mL (≈ 1.23 µM).

`CC(CN)=C1CCN(c2c(F)cc3c(=O)c(C(=O)O)cn4c3c2OCC4C)CC1` (racemic): the MIC is 0.5 µg/mL (≈ 1.25 µM) in the assay on Staphylococcus aureus [1]; above 16 µg/mL against Streptococcus pneumoniae [2]; above 16 µg/mL against Streptococcus pneumoniae [3]; 4 µg/mL (≈ 9.96 µM) with Streptococcus pneumoniae [4]; 1 µg/mL (≈ 2.49 µM) with Streptococcus pneumoniae [5].

Turning to `O=C(O)c1cn(C2CC2)c2cc(N3CCNCC3)c(F)cc2c1=O` [CIPROFLOXACIN], the MIC is 0.12 µg/mL (≈ 0.362 µM) in the assay with Staphylococcus aureus [1], 8 µg/mL (≈ 24.1 µM) in assay [6] and 1 µg/mL (≈ 3.02 µM) against Streptococcus pneumoniae [5].

In general, MIC refers to the least concentration at which growth counts as inhibited.
